# CSC inhib: cancer stem cell inhibition | cancer stem cell-like cells viability, luminescence | inhibition, % at 7.5 µM | hit rate 1.1% among 300,000 | AID 2717; in the data active = inhibition above about 75%; inconclusive = no clear call, values can overlap the other calls; tested in HMLE shEcad cells
# Calb FLC: affects C. albicans growth with fluconazole; C. albicans CaCi-2 (fluconazole-resistant clinical isolate) + fluconazole, Alamar Blue growth, 48 h; growth inhibition, % (test concentration not listed); hit rate 0.57% among 300,000;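 active = growth inhibition above about 58% in most replicates, limit read from the data, passing the limit was not always enough; inconclusive = exactly half the replicates above a set limit; inactive = most replicates below a set limit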;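 also: all wells also contain fluconazole at 8 µg/ml as a sub-toxic cotreatment; 0% = median of DMSO wells and 100% = median of geldanamycin control wells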
# T cruzi repl: blocks replication of Trypanosoma cruzi | AID 1885 | hit rate 1.4% among 300,000 | inhibition, % (no concentration beside the values) | T. cruzi beta-gal in NIH3T3, luminescence, 90 h;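 active = mean inhibition across valid replicates above about 55%, limit read from the data; inconclusive = mean below that limit but half or more replicates reach it; inactive = mean below it, under half of replicates reach it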;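 also: signal also drops with host cell toxicity which is not excluded here; 0% = plate median of DMSO wells and 100% = zero luminescence signal; higher percent means less beta-gal luminescence so fewer parasites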
#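 Assay system: NIH/3T3 host cells with β-galactosidase reporter T. cruzi; input: 5,000 host fibroblasts per well; compound: single 50 nL compound addition per well in DMSO; timing: ≥90 h infection period, 3 h prior cell attachment; measured by: GalScreen β-gal luminescence, detergent lysis, 60 min; evaluation: percent inhibition of parasite-derived β-gal signal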
# SKKanGAS inh: SKKanGAS growth inhibition. hit rate 1.3% among 300,000. inhibition, % at 7.5 µM. S. pyogenes SKKanGAS, kanamycin growth, BacTiter-Glo, 6 h. AID 1662;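 active = mean replicate score, as percent of positive control median, at least 50; inconclusive = mean below 50 but one replicate at or above 50; inactive = mean and every replicate below 50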;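 also: strain carries kanamycin resistance gene driven by streptokinase promoter and grows in 40 µg/ml kanamycin; loss of luminescence reflects streptokinase promoter inhibition or plain growth inhibition; 0% = median of DMSO wells and 100% = positive control at its reference dose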
# Beta apoptosis: blocks beta cell apoptosis. INS-1E cytokine-induced death, ATP luminescence, 48 h; percent of positive-control rescue, neutral wells zero. protection from apoptosis, % (concentration not given with the values). hit rate 0.8% among 300,000;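 active = Every replicate reaches about 75%, or at least half do and their mean reaches it too, limit read from the data; inconclusive = At least half of replicates reach the limit but their mean does not; inactive = Under half of replicates reach the limit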;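 also: 0% = cytokine-treated negative control wells and 100% = positive control rescue; higher means more ATP so stronger rescue from cytokine killing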
# Mdm2 MdmX PPI: human Mdm2/MdmX binding inhibition. O15151+Q00987. hit rate 3% among 330,000. AID 485346. SaOS-2 split-luciferase Mdm2/MdmX complementation, luminescence. inhibition, % at 8 µM;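 active = inhibition of at least 50% at 8 µM in the primary screen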
# * = called active by the depositor; u = inconclusive; x = not tested or not shown. Only some compounds are listed: those with a hit (about 5.7% of all), similar ones and a draw of the others.
SMILES,CSC inhib,Calb FLC,T cruzi repl,SKKanGAS inh,Beta apoptosis,Mdm2 MdmX PPI
CCOC(=O)c1cnc2c(C(=O)OC)cccc2c1NCc1cccnc1,3.3,-6.0,-1.2,-0.3,2.5,-0.9
CC(Sc1nc(N)cc(N)n1)C(=O)NCCC1=CCCCC1 (configuration not stated),-16.4,x,x,x,-2.2,-21.9
O=C(CON=C1c2ccccc2-c2ccccc21)NC12CC3CC(CC(C3)C1)C2,178.9*,-12.4,22.0,34.4,-9.2,26.3
CN1CCN(CCCNC(=O)c2ccc(/C=C3/Sc4ccccc4N(Cc4cccc(Cl)c4)C3=O)cc2)CC1,x,19.6,57.7*,34.7,x,x
O=C(N/N=C/c1ccc(Cl)cc1Cl)c1cccc(N2CCCC2=O)c1,4.1,27.1,-2.0,-8.4,5.6,3.7
Cc1cc(C)cc(NS(=O)(=O)c2ccc(NC(=S)NC(=O)c3cccs3)cc2)c1,49.9,-3.8,-1.7,76.6*,3.7,9.5
Cn1c(C(=O)OC(C(=O)NC2CCCCC2)c2ccncc2)cc2sccc21 (configuration not stated),2.8,-0.6,57.6*,-5.1,4.6,-7.1
CC1CCN(C(=O)CN2C(=O)NC3(CCCCCC3)C2=O)CC1,x,x,x,x,3.9,17.2
COC(=O)CCC(=O)c1ccn(S(=O)(=O)c2ccccc2)c1,x,4.7,-6.0,0.2,x,8.6
COc1ccc(N2CCN(C(=O)CCCN3C(=O)c4cccc5cccc(c45)C3=O)CC2)cc1,-11.7,8.4,74.8*,-13.8,9.3,-10.9
CC(C)(C)OC(=O)NCCCCCNC(=O)c1[nH]cnc1C(=O)Nc1ccon1,-6.2,x,x,x,-0.8,-6.1
O=[N+]([O-])c1ccc(/C=[N+](\[O-])CCO)o1,2.9,57.7,59.2*,83.8*,x,-10.6
O=C(Nc1cccc(Cl)c1)Nc1ccccc1-n1ccnc1,-3.2,-15.0,56.6*,3.1,-7.6,19.9
CS(=O)(=O)c1cccc(-c2csc(N3CCC(C(N)=O)CC3)n2)c1,-10.3,x,x,x,-4.3,-41.9
CCOC(=O)c1c(C)[nH]c(C(=O)OCc2csc(CC(=O)Nc3ccccc3C)n2)c1C,-4.3,4.0,10.3,-2.1,x,0.6
COc1ccc(C(=O)NNC(=O)COc2ccc(Cl)cc2)c(OC)c1,18.7,-2.9,-13.4,10.2,-1.8,10.1
COc1ccc(NC(=O)CN(C)C(=O)CCNC(=O)c2ccccc2OC)cc1,-2.6,2.4,-8.9,-18.1,4.0,9.6
COCCN(C(=O)c1ccc(N2CCCC2=O)cc1)c1c(N)n(Cc2ccccc2)c(=O)[nH]c1=O,-9.3,x,x,x,-5.9,-11.9
CCC1=NN(C(=O)c2ccc(Cl)cc2)C(O)(c2ccccc2)C1 (configuration not stated),63.2,-52.3,9.9,15.1,6.5,12.2
O=[N+]([O-])c1ccc(N/N=C/c2cccc(O)c2O)cc1,95.6*,-26.8,40.1,-3.5,25.0,-23.9
O=C(NCC1CCCN(C(=O)c2cccc(C(F)(F)F)c2)C1)c1ccc(F)cc1 (configuration not stated),-0.1,-3.3,5.2,3.9,-2.5,15.5
COc1ccc(CCN(Cc2cccs2)S(=O)(=O)c2ccc(S(=O)(=O)N(C)C3CCCCC3)cc2)cc1OC,-3.3,-10.2,61.1*,-2.5,x,18.4
CSc1nnc2c3cc(F)ccc3n(Cc3ccccc3)c2n1,x,-7.1,-20.7,3.5,1.8,27.0
Cn1c(N)c(C(=O)COC(=O)CCc2c[nH]c3ccccc23)c(=O)n(C)c1=O,-1.5,3.5,10.4,62.9*,-8.9,7.3
COc1ccc(CN([C@H](C)CO)S(=O)(=O)N(Cc2ccccc2)[C@H](CO)C(C)C)cc1,-5.1,x,x,x,-4.9,-13.4
C/C(=N\Nc1cccc2cccnc12)c1ccccn1,18.8,-8.1,76.9*,-7.0,4.7,-144.9
COc1ccc(C(=O)NCCN2CCOCC2)c(OC)c1OC,6.4,70.2*,3.3,-0.6,-4.5,-18.9
Cc1ccc(OCCCCNC2CCCCC2)c(C)c1,36.0,-47.7,54.7*,-20.6,4.0,19.3
CC(CCCC(C)(C)O)NC(=O)c1cc(COc2ccc3ncccc3c2)on1 (configuration not stated),-6.4,26.5,15.7,-4.0,88.0*,15.6
Cc1cccc(C(=O)OC(C)C(=O)Nc2ccc(S(=O)(=O)Nc3ncccn3)cc2)c1C (configuration not stated),2.0,x,x,x,-2.6,-14.4
